ChEMBL document CHEMBL4266021 (J Nat Prod, 2018)

What was measured:
[1] = Irreversible inhibition of human intestinal carboxylesterase assessed as residual activity preincubated with enzyme followed by compound dilution measured after 18 hrs using o-NPA as substrate relative to control
How it was run: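 Purified recombinant hiCE pre-incubated with inhibitor, then extensively diluted and passed through size-exclusion filtration to remove free compound. Recovered protein assayed for residual esterase activity with o-NPA. Benzil (reversible inhibitor) and DMSO (solvent) served as controls.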

Cholinesterase [2] = target: T1, Cholinesterase (Homo sapiens, UniProt P06276); test: Inhibition of human BuChE at 10 uM using butyrylhiocholine as substrate relative to control
[3] = Inhibition of human intestinal carboxylesterase using o-nitrophenyl acetate as substrate
How it was run: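 Recombinant hiCE secreted from baculovirus-infected Spodoptera frugiperda cells and purified from serum-free medium. Activity measured spectrophotometrically with o-nitrophenyl acetate as substrate. Routinely at least 8 inhibitor concentrations tested, and Ki derived.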

carboxylesterase 1 (CE1) [4] = target: T2, carboxylesterase 1 (CE1) (Homo sapiens, UniProt P23141); test: Inhibition of human CE1 expressed in human U373MG cells assessed as reduction in enzyme-mediated oseltamivir hydrolysis by measuring oseltamivir carboxylate level at 10 uM preincubated for 10 mins followed by oseltamivir addition measured after 30 mins by UPLC-MS analysis relative to control; assay type: cell-based; set-up: scale not given: the % may be the effect or the level left; details: U373MG cells that express human CE1, probe oseltamivir, read-out: Activity
T2 sequence (P23141 whole entry): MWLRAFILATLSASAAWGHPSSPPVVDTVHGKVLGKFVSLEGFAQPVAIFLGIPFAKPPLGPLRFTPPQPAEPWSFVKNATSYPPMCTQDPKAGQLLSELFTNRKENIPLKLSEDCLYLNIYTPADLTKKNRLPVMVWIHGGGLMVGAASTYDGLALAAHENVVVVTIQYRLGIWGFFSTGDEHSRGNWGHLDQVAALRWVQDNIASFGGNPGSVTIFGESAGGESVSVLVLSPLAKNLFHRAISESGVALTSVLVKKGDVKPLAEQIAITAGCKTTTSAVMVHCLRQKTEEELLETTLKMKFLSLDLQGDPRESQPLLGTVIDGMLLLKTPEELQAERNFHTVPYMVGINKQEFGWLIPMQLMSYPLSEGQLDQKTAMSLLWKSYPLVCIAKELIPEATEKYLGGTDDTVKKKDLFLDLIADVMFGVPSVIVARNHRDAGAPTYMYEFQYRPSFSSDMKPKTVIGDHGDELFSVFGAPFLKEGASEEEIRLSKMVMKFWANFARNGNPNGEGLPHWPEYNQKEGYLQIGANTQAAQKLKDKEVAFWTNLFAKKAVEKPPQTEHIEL
How it was run: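 U373MG glioblastoma cells engineered to express hCE1 (~10^6 per well) were pre-incubated 10 min with 10μM inhibitor, then oseltamivir was added (20μM final) for 30 min. Media were harvested, mixed with an equal volume of acetonitrile and centrifuged. Oseltamivir carboxylate was measured by UPLC (C18, water:acetonitrile gradient) with MS detection, as percent of DMSO-treated cells. Benzil was the positive control; duplicate points.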

carboxylesterase 1 (CE1) [5] = target: T2, carboxylesterase 1 (CE1); test: Irreversible inhibition of human CE1 assessed as residual activity preincubated with enzyme followed by compound dilution measured after 18 hrs using o-NPA as substrate relative to control; details: probe o-NPA, read-out: Activity
carboxylesterase 1 (CE1) [6] = target: T2, carboxylesterase 1 (CE1); test: Inhibition of human CE1 expressed in human U373MG cells assessed as reduction in enzyme-mediated oseltamivir hydrolysis at 10 uM preincubated for 10 mins followed by oseltamivir addition measured after 30 mins by UPLC-MS analysis relative to control; assay type: cell-based; details: U373MG cells that express human CE1, probe oseltamivir
How it was run: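 U373MG glioblastoma cells expressing hCE1 (~10^6 per well) pretreated 10 min with 10μM inhibitor, then given oseltamivir (20μM final). After 30 min, media harvested, mixed with an equal volume of acetonitrile and centrifuged. Oseltamivir carboxylate quantified by UPLC (C18, water:acetonitrile gradient) with MS detection. Expressed as percent of DMSO-treated cells. Benzil used as positive control; duplicate points.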

Acetylcholinesterase [7] = target: T3, Acetylcholinesterase (Homo sapiens, UniProt P22303); test: Inhibition of human AChE at 10 uM using acetylthiocholine as substrate relative to control
Acetylcholinesterase [8] = target: T3, Acetylcholinesterase; test: Inhibition of human AChE using acetylthiocholine as substrate
Cholinesterase [9] = target: T1, Cholinesterase; test: Inhibition of human BuChE using butyrylhiocholine as substrate
Liver carboxylesterase 1 [10] = target: T4, Liver carboxylesterase 1 (Homo sapiens, UniProt P23141); test: Binding affinity to serine residue of human CE1 assessed as adduct formation at 10 uM by mass spectrum analysis
T4 sequence (P23141 whole entry): T2 sequence (P23141 whole entry)
How it was run: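 hCE1 purified from serum-free medium of baculovirus-infected Spodoptera frugiperda cells, incubated with 10μM inhibitor. Unbound compound removed by dilution and repeated size-exclusion spin chromatography. Intact mass by ESI positive-mode MS (600–2800 m/z) in 3:2 water-acetonitrile with 0.1% formic acid, 2 min acquisition. Spectra deconvoluted, and adduct read as mass shift versus DMSO-treated protein.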

Liver carboxylesterase 1 [11] = target: T4, Liver carboxylesterase 1; test: Inhibition of human CE1 using o-NPA as substrate
How it was run: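 Recombinant human CE1 was purified from serum-free media of baculovirus-infected Spodoptera frugiperda cells secreting the enzyme. Activity was read spectrophotometrically with o-nitrophenyl acetate as substrate. At least 8 inhibitor concentrations were used and Ki was derived from them.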

T1 sequence (P06276 whole entry): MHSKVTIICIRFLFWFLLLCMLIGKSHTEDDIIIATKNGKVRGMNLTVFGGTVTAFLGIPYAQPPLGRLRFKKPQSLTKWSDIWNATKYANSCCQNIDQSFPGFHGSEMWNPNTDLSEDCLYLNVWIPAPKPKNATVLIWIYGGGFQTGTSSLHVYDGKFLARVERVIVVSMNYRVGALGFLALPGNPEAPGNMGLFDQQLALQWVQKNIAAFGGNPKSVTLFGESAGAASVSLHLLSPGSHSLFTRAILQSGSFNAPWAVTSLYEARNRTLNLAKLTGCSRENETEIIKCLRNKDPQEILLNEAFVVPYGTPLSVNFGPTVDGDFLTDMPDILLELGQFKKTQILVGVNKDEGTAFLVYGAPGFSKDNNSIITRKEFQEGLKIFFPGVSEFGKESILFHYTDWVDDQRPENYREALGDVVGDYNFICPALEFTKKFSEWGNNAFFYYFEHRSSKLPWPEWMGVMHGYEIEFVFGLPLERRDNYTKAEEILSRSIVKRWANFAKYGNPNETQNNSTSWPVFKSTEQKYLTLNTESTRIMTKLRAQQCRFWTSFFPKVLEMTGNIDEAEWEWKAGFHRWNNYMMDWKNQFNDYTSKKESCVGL
T3 sequence (P22303 whole entry): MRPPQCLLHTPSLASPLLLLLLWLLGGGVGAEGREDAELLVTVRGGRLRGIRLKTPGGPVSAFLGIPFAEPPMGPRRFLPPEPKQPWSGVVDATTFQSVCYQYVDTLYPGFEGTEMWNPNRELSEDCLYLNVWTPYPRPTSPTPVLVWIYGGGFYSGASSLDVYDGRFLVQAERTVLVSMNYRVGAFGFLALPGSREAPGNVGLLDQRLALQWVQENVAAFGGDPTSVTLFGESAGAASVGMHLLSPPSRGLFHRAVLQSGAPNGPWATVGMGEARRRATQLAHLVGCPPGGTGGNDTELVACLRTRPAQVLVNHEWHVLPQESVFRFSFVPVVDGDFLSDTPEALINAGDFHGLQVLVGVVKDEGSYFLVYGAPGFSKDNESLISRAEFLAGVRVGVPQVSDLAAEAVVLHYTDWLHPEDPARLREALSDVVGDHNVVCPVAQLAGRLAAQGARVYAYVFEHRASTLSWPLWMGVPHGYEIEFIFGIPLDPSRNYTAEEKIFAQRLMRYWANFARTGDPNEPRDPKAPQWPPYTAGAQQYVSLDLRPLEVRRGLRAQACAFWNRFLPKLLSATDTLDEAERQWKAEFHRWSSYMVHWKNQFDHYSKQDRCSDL

For `C[C@H]1COc2c1c(=O)oc(=O)c1c3c(ccc21)C(C)(C)CCC3`, the Activity [1] was 1 to 9%, the inhibition (Cholinesterase [2]) was 69% and the Ki [3] was 0.75 nM. The activity at 0.5 h, 10 µM (carboxylesterase 1 (CE1) [4]) was 10%, the activity at 18 h (carboxylesterase 1 (CE1) [5]) was 3 to 16% and the inhibition at 0.5 h, 10 µM (carboxylesterase 1 (CE1) [6]) was > 70%. It also gave an inhibition (Acetylcholinesterase [7]) of 68%, an IC50 (Acetylcholinesterase [8]) of 3210 nM and an IC50 (Cholinesterase [9]) of 2840 nM.
`O=C(C(=O)c1ccccc1)c1ccccc1` [BENZIL] gave an Activity [1] of 98%, an activity at 0.5 h, 10 µM (carboxylesterase 1 (CE1) [4]) of 5% and an activity at 18 h (carboxylesterase 1 (CE1) [5]) of 85%.
For `Cc1coc2c1c(=O)oc(=O)c1c3c(ccc12)C(C)(C)CCC3`, the Activity [1] was 0.1 to 40%, the inhibition (Cholinesterase [2]) was 38% and the Activity (Liver carboxylesterase 1 [10]) was “Active”. The Ki [3] was 1.4 nM, the activity at 0.5 h, 10 µM (carboxylesterase 1 (CE1) [4]) was 27% and the activity at 18 h (carboxylesterase 1 (CE1) [5]) was 6 to 10%. For the same molecule, the inhibition at 0.5 h, 10 µM (carboxylesterase 1 (CE1) [6]) was > 70%, the inhibition (Acetylcholinesterase [7]) was 65% and the IC50 (Acetylcholinesterase [8]) was 3310 nM. The IC50 (Cholinesterase [9]) was 7880 nM.
With `O=S(=O)(F)Cc1ccccc1` [PHENYLMETHYLSULFONYLFLUORIDE] the Activity (Liver carboxylesterase 1 [10]) was “Active”.
Work on `Cc1cccc2c1ccc1c3occ(C)c3c(=O)oc(=O)c21` yielded an Activity [1] of 4%, a Ki (Liver carboxylesterase 1 [11]) of 2.4 nM and an inhibition (Cholinesterase [2]) of 32%. The Ki [3] was 0.82 nM, the activity at 0.5 h, 10 µM (carboxylesterase 1 (CE1) [4]) was 12% and the activity at 18 h (carboxylesterase 1 (CE1) [5]) was 54%. For the same molecule, the inhibition at 0.5 h, 10 µM (carboxylesterase 1 (CE1) [6]) was > 70%, the inhibition (Acetylcholinesterase [7]) was 47% and the IC50 (Acetylcholinesterase [8]) was > 10000 nM. The IC50 (Cholinesterase [9]) was > 10000 nM.
`Cc1cccc2c1ccc1c3c(c(=O)oc(=O)c12)[C@@H](C)CO3` showed an Activity [1] of 18%, a Ki (Liver carboxylesterase 1 [11]) of 3.6 nM and an inhibition (Cholinesterase [2]) of 61%. For the same molecule, the Activity (Liver carboxylesterase 1 [10]) was “Active”, the Ki [3] was 0.61 nM and the activity at 0.5 h, 10 µM (carboxylesterase 1 (CE1) [4]) was 1%. For the same molecule, the activity at 18 h (carboxylesterase 1 (CE1) [5]) was 9%, the inhibition at 0.5 h, 10 µM (carboxylesterase 1 (CE1) [6]) was 99% and the inhibition (Acetylcholinesterase [7]) was 66%. It also gave an IC50 (Acetylcholinesterase [8]) of 10100 nM and an IC50 (Cholinesterase [9]) of 7820 nM.
